From ChEMBL document CHEMBL4513216, “Probing the Open Global Health Chemical Diversity Library for Multistage-Active Starting Points for Next-Generation Antimalarials” (ACS Infect Dis, 2020) come the findings set out here.

This data set can be described thus: Toxicity liver stage against HepG2, at 10uM. It is filed as cell-based. Details: test concentration 10 uM, cell line HepG2-A16-CD81EGFP. The following applies: human, HepG2-A16-CD81EGFP cells; read-out: INHIBITION
The gist of the method: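 Uninfected HepG2-A16-CD81EGFP cells, 3 × 10^3 per well, 1536-well, plated on prespotted compound at 10 μM final, parasite-free screening media added to match infected plates; puromycin 10 μM positive, DMSO 0.5% negative; run in parallel with 48 h PbLuc assay at 37 °C, 5% CO2; viability by CellTiter-Glo luminescence, normalized to controls.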
With `CC(Cn1ccnc1)NCc1csc2c1CCCC2` (stereo not given), the cytotoxicity at 10 µM is -3.37%.

Turning to `Cc1ccc(-c2ncc(C(=O)NCCNC(=O)C(C)C)s2)c(C)c1`, the cytotoxicity at 10 µM is -6.53%.

`Cc1ccccc1CN(CCN(C)C)Cc1ccc(C(=O)O)cc1`: the cytotoxicity at 10 µM was -1.6%.

`Cc1cccc(-c2noc([C@@H]3Cc4nc[nH]c4CN3)n2)c1`: the cytotoxicity at 10 µM was found to be 0.442%.

On to `Cc1nc(C)c(CN2CCOC(Cc3ccccc3Cl)C2)nc1C` (stereo not given), for which the cytotoxicity at 10 µM is 5.32%.

In the case of `CN(C)Cc1cnc2n1CCN(C(=O)Cc1cccc(F)c1)CC2`, the cytotoxicity at 10 µM is -11.7%.

As for `COCCN1C[C@@H]2[C@@H](OC)CCN(S(=O)(=O)c3cccnc3)[C@@H]2C1`, the cytotoxicity at 10 µM is -71.7%.

Turning to `COc1cccc(CNC(=O)N2CCCC(Cn3cc(CN)nn3)C2)c1` (stereo not given), the cytotoxicity at 10 µM is -2.07%.

Consider `CC(C)(C)S(=O)(=O)c1ccc(N2CCC(n3cccn3)CC2)cn1`, for which the cytotoxicity at 10 µM turned out to be 22.3%.

Turning to `O=C1CC[C@H](C(=O)Nc2cnn(-c3ccccc3Br)c2)N1`, the cytotoxicity at 10 µM is -2.84%.

As for `Cn1ncc2c(NCCOCc3ccccc3)nc(C3CCCC3)nc21`, the cytotoxicity at 10 µM amounted to 9.67%.

Turning to `COc1cc(N2CC[C@@H]3O[C@H](C(=O)N(C)C)C[C@@H]32)ncn1`, the cytotoxicity at 10 µM came to 1.14%.

For `N#Cc1c(F)cccc1N1CCCC(C(=O)Nc2nncs2)C1` (stereo not given), the cytotoxicity at 10 µM came to 4.48%.

In the case of `CCN1CCN(C(=O)NCc2ccccc2Cn2cncn2)CC1`, the cytotoxicity at 10 µM amounted to 0.663%.

Turning to `CC(C)(C)c1cc(NC(=O)NCCc2nnc3n2CCC3)c(C#N)s1`, the cytotoxicity at 10 µM came out at 14.1%.

For the compound `O=C(NCCC(=O)N1CCCc2ccccc21)c1cc(F)cc(F)c1`, the cytotoxicity at 10 µM is -6.14%.

`CCOC(=O)N1CCC(n2cc3[nH]cccc-3c2=O)CC1`: the cytotoxicity at 10 µM came out at 3.6%.

Consider `CCS(=O)(=O)CCNC(=O)NC(C)c1cc(C)sc1C` (stereo not given), for which the cytotoxicity at 10 µM was -3.4%.

Regarding `COc1ccc(-c2nc(CN3CC(n4cc(C)cn4)C3)no2)cc1`, the cytotoxicity at 10 µM was -14.9%.

Regarding `CC(=O)N1CCC[C@H]1C(=O)NCCOc1cccc(Cl)c1`, the cytotoxicity at 10 µM was -8.78%.

Consider `Cc1ccc(CN2CCNC(C(=O)NC3CC3)C2)cc1C` (stereo not given), for which the cytotoxicity at 10 µM is -3.41%.

In the case of `COCCN1C[C@@H]2CN(Cc3cccc(C)n3)C[C@@H]2C1=O`, the cytotoxicity at 10 µM worked out at 6.66%.

As for `CCc1cc(CN(C)C(=O)C2CC(=O)N(c3cccc(O)c3)C2)on1` (stereo not given), the cytotoxicity at 10 µM is -1.72%.

As for `Cc1cc2cccc(C(=O)N3CCOC4(CNCCOC4)C3)c2o1` (stereo not given), the cytotoxicity at 10 µM is -2.21%.

Consider `O=C1CC(NS(=O)(=O)N2CCOCC2)CN1CCc1ccccc1` (stereo not given), for which the cytotoxicity at 10 µM stood at 14.4%.

`CN(Cc1ccncc1)C(CO)c1cccc(F)c1` (stereo not given): the cytotoxicity at 10 µM is 2.35%.

With `Cc1cnc(NS(=O)(=O)c2ccccc2)s1`, the cytotoxicity at 10 µM is -2.56%.

In the case of `Cc1ccc(N(C)CC(O)COCc2ccccc2)c(C)c1` (stereo not given), the cytotoxicity at 10 µM worked out at 3.67%.

Consider `O=C(CNc1ccc(OC2CCOC2)cc1)NCc1cccs1` (stereo not given), for which the cytotoxicity at 10 µM was determined as 3.43%.

As to `C[C@@H]1CN(Cc2cccc(F)c2)C[C@]12CCN(Cc1cccnc1)C2=O`, the cytotoxicity at 10 µM was -2.6%.

Take `O=C(CCc1ccncc1)N1CCc2c(ncnc2N2CCOCC2)C1`: the cytotoxicity at 10 µM is -11.5%.

`CCSCC(C)NCc1ccccc1-n1ccnc1` (stereo not given): the cytotoxicity at 10 µM came to 11.7%.

Take `Cc1nc(C2CCN(CC(=O)NC3CC3)CC2)cc(N2CCOCC2)n1`: the cytotoxicity at 10 µM worked out at 2.39%.

Regarding `O=C1CO[C@H]2CN(Cc3cccc(F)c3F)C[C@@H]2N1C1CCOCC1`, the cytotoxicity at 10 µM was -12.3%.

Regarding `O=C(O)CN1CCC(F)(F)C2(CCN(c3ccccn3)C2)C1` (stereo not given), the cytotoxicity at 10 µM is 1.78%.

For `O=C(N1CCC(Oc2ccncc2)C1)C1(c2ccc(F)cc2)CC1` (stereo not given), the cytotoxicity at 10 µM was -8.55%.

As to `CCc1c(C)sc2ncnc(N3CC[C@@H](N4CCC(O)CC4)[C@H](O)C3)c12`, the cytotoxicity at 10 µM was found to be 6.96%.

As to `CS(=O)(=O)NCCN1CCSCC1c1ccc(Cl)cc1` (stereo not given), the cytotoxicity at 10 µM was -3.7%.

For the compound `COC(=O)c1ccc2ccn(CC3CCCN(C)C3)c(=O)c2c1` (stereo not given), the cytotoxicity at 10 µM is -16.1%.

Turning to `COC(=O)COc1cccc(NS(=O)(=O)c2cc(C(=O)O)cs2)c1`, the cytotoxicity at 10 µM was -5.25%.

As to `CN1[C@@H](c2ccccc2)[C@@H](C(=O)NCc2ccccn2)C[C@@]1(C)C(=O)O`, the cytotoxicity at 10 µM was -3.8%.

Regarding `CCOc1ccc(Cl)c(C(=O)N2CCCSCC2)n1`, the cytotoxicity at 10 µM was -4.03%.

Consider `COCC(=O)N1CCC(C(=O)Nc2ccc(S(N)(=O)=O)cc2)CC1`, for which the cytotoxicity at 10 µM is -1.47%.

For `CN(C)CCN1CCO[C@H]2CN(C(=O)C3CCOCC3)C[C@H]21`, the cytotoxicity at 10 µM was found to be 1.58%.

For `O=C(NC1CC1)C1CN(C(=O)c2cnccn2)C1`, the cytotoxicity at 10 µM is -10.2%.

Regarding `Cc1ccc(C(=O)NCCCNS(C)(=O)=O)cc1C`, the cytotoxicity at 10 µM is -1.66%.

Turning to `CNc1cc(CNC(=O)c2ccccc2)nc(-c2ccncc2)n1`, the cytotoxicity at 10 µM is 0.462%.

As to `Cc1cc2n(n1)CC(CNCc1cnn(C)c1)CN2` (stereo not given), the cytotoxicity at 10 µM was found to be 5.25%.

On to `CCOc1cc(C)nc(N2CCN(C(=O)c3ccc[nH]3)CC2)n1`, for which the cytotoxicity at 10 µM was -4%.

For `CN(C)c1cnn(Cc2nc3ccccc3n2C)c(=O)c1`, the cytotoxicity at 10 µM came out at 10.9%.

On to `CC(C)S(=O)(=O)N1CCC(c2cc3n(n2)[C@@H](C(F)(F)F)C[C@@H](C)N3)C1` (stereo not given in full), for which the cytotoxicity at 10 µM is -1.96%.

`CO[C@@H]1CCN(C(=O)Cc2ccc(F)cc2)[C@@H]1Cc1cccnc1`: the cytotoxicity at 10 µM was 10.1%.

As for `CN1CCO[C@@H]2CN(S(=O)(=O)c3cccs3)CC[C@@H]2C1`, the cytotoxicity at 10 µM amounted to 11.7%.

Take `CC(C)C[C@@H]1N[C@H](C(=O)NCC2CC2)Cc2c[nH]c3cccc1c23`: the cytotoxicity at 10 µM came out at 12.4%.

Regarding `COC(C(=O)NCc1c(C)nc2cc(=O)[nH]n2c1C)c1ccccc1` (stereo not given), the cytotoxicity at 10 µM turned out to be 0.493%.

In the case of `CC1CCc2n[nH]c(C(=O)NCCc3ccco3)c2C1` (stereo not given), the cytotoxicity at 10 µM was -6.63%.

Consider `CCC[C@H]1CN(S(=O)(=O)c2ccc(Cl)cc2)C[C@@H]1NC(C)=O`, for which the cytotoxicity at 10 µM was -12.4%.

With `CN(c1ccc(F)cc1)S(=O)(=O)c1cc2c(c(C(=O)O)c1)OCCO2`, the cytotoxicity at 10 µM was -5.79%.

For the compound `CCNc1cc2c(nn1)CCN(C(=O)c1ccc3c(c1)OCO3)C2`, the cytotoxicity at 10 µM is -13.5%.

On to `CCc1ncc(C(=O)N2CCC(O)(CN3CCOCC3)C(C)(C)C2)cn1` (stereo not given), for which the cytotoxicity at 10 µM is -4.6%.

On to `COCCN1CCC2(CC1)CC(NC(=O)COC)c1ccccc1O2` (stereo not given), for which the cytotoxicity at 10 µM is -8.43%.

On to `CN(C)C(=O)c1cnc2n1CCN(Cc1ccc3c(c1)OCO3)C2`, for which the cytotoxicity at 10 µM is -69%.

`COc1cc(C)sc1C(=O)NCCNc1ccccc1`: the cytotoxicity at 10 µM is -7.64%.

`O=C(CS(=O)(=O)Cc1ccc(Br)cc1F)Nc1cn[nH]c1`: the cytotoxicity at 10 µM is -9.2%.

On to `O=S(=O)(Nc1ccon1)c1cc(Cl)cc2c1OCC2`, for which the cytotoxicity at 10 µM turned out to be 5.81%.

As to `CN(C)c1cncc(C2CCN(CC3(O)CCCCC3)CC2)n1`, the cytotoxicity at 10 µM was -30%.

On to `C[C@]1(O)CCN(Cc2nccs2)C[C@@H]1Oc1cccc(F)c1`, for which the cytotoxicity at 10 µM is -0.779%.

As to `CC(C)c1cccc(-n2cc(O)c(C(=O)NCCCn3cccn3)n2)c1`, the cytotoxicity at 10 µM was -1.59%.

In the case of `Cc1cc(C)c(CNC(=O)C(C)Oc2ccccc2C#N)c(=O)[nH]1` (stereo not given), the cytotoxicity at 10 µM is 4.59%.

For the compound `CCOCCC(=O)N1CCCC(c2ncc[nH]2)C1` (stereo not given), the cytotoxicity at 10 µM was -9.43%.

For the compound `Cc1nc(C2CCCN2CCc2ccccn2)no1` (stereo not given), the cytotoxicity at 10 µM is 7.28%.

As to `COc1cccc(-c2nccc(C3CCCN3C)n2)c1` (stereo not given), the cytotoxicity at 10 µM worked out at 9.27%.

Consider `Cc1ncc2c(n1)CN(CCOCC(F)(F)F)CC2`, for which the cytotoxicity at 10 µM is -0.598%.

Turning to `CCN(Cc1cnn(CC)c1)C(=O)Cn1c(=O)c(C)nc2ccccc21`, the cytotoxicity at 10 µM turned out to be 0.791%.

Turning to `Cn1cnc(S(=O)(=O)N2CCCC2c2cnccn2)c1` (stereo not given), the cytotoxicity at 10 µM is -28.4%.

As for `CC1c2ccsc2CCN1Cc1cc2c(cc1O)OCO2` (stereo not given), the cytotoxicity at 10 µM was determined as 11.7%.

`Cc1n[nH]c(C)c1CNCC(O)c1ccc(F)c(F)c1` (stereo not given): the cytotoxicity at 10 µM is 4.32%.

Take `COc1ccccc1CC(C)(C)NC(=O)CNS(C)(=O)=O`: the cytotoxicity at 10 µM worked out at 4.21%.

In the case of `CO[C@@H]1CN(c2ccccc2)S(=O)(=O)[C@@]12CCN(CC1CC1)C2`, the cytotoxicity at 10 µM stood at 1.84%.

In the case of `CS(=O)(=O)NC(=O)c1cc(Cl)c2c(c1)OCCCO2`, the cytotoxicity at 10 µM was -4.94%.

Regarding `CCOC(C)C(=O)NCc1ccc(N(C)C)cc1` (stereo not given), the cytotoxicity at 10 µM was -13.3%.

Regarding `CCc1cc(N2CC(N3CCCCC3C)C2)n2nccc2n1` (stereo not given), the cytotoxicity at 10 µM is -4.85%.

In the case of `COc1cc(NC(=O)c2cc(Cl)ccc2F)c(C(=O)N(C)C)cc1OC`, the cytotoxicity at 10 µM is -2.61%.

`C=C(C)COc1cccc(C(=O)N(CC)Cc2nccn2C)c1`: the cytotoxicity at 10 µM was -4.69%.

As for `CC(C)c1ocnc1C(=O)Nc1cccc(Cn2ccccc2=O)c1`, the cytotoxicity at 10 µM was determined as 8.15%.

On to `COc1ccc(C(=O)N2C[C@@H](c3ccccc3)[C@@H]3NCCCC[C@@H]32)cc1`, for which the cytotoxicity at 10 µM was -23.3%.

Take `Cc1ccn(-c2ccccc2NCc2cscn2)n1`: the cytotoxicity at 10 µM came to 13.2%.

`CCOC(=O)CC1CCCCN1C(=O)c1cc(C)oc1C` (stereo not given): the cytotoxicity at 10 µM was 5.44%.

On to `CC(CNC(=O)c1ccncc1F)Oc1ccc(F)cc1` (stereo not given), for which the cytotoxicity at 10 µM came to 0.0383%.

On to `CNc1ccc(Cl)cc1C(=O)N1CCC(Cn2cc(CN)nn2)CC1`, for which the cytotoxicity at 10 µM was -2.37%.

Turning to `CCN1C[C@H]2CCN(C(=O)Nc3ccccc3C)CC[C@H]2S1(=O)=O`, the cytotoxicity at 10 µM amounted to 1.08%.

Consider `Cc1ccc2nc(CN3CCCCC3C(=O)N3CCOCC3)cn2c1` (stereo not given), for which the cytotoxicity at 10 µM came out at 3.13%.

Take `COc1cc(-c2cnnc(NCC3CC3)n2)cc(OC)c1OC`: the cytotoxicity at 10 µM turned out to be 8.11%.

For the compound `CN(CCn1nc2ccccn2c1=O)CC(=O)N1CCCC1`, the cytotoxicity at 10 µM stood at 7.08%.

Consider `CC(C)n1cnc2c1C(C(=O)NCCO)N(Cc1ccccc1)CC2` (stereo not given), for which the cytotoxicity at 10 µM was found to be 2.43%.
